MC4R ag barr: activates human MC4R beta-arrestin recruitment; activation, % at 8.9 µM; U2OS MC4R beta-arrestin complementation, luminescence; percent of melanotan II response, DMSO zero; 360,000 tested, 0.98% active; P32245;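 active = activation above a per-plate cutoff, the mean activation of sample wells on that plate plus 3 SD, cut at about 8% in these data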
Target sequence (P32245 whole entry, looked up): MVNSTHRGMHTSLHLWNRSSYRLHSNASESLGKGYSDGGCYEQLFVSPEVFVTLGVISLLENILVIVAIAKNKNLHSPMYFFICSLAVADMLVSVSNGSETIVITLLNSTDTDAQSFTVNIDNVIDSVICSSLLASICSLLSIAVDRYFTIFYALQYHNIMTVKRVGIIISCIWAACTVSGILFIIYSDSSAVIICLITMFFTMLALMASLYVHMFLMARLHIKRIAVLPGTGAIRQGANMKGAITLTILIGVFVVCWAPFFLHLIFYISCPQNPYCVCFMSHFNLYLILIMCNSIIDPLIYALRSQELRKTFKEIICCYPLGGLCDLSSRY
TAAR1 antag: antagonists of human TAAR1 | CHO RD-HGA16 TAAR1, Fluo-8 calcium fluorescence, antagonist | inhibition, % at 3 µM | 360,000 tested, 1.5% active | AID 624466;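 active = inhibition above a per-plate cutoff, the mean inhibition of test compounds on that plate plus 3 SD, cut at about 49% in these data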;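 note: 0% = DMSO plus EC80 beta-PEA response and 100% = DMSO alone without agonist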
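Assay system: CHO-derived RD-HGA16 cells stably expressing human TAAR1 plus Gα16. Timing: 140 s kinetic read after compound, 140 s after agonist. Technique: kinetic Fluo-8 calcium fluorescence measurement. Measure: % inhibition of agonist calcium response.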
MC4R antagonist: blocks human MC4R cAMP signaling; inhibition, % at 6.5 µM; MC4R-expressing cells, MTII-stimulated cAMP, LANCE TR-FRET; 360,000 tested, 0.48% active;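 active = inhibition above its plate's cutoff, the mean of tested wells on that plate plus 3 SD, cut at about 29% in these data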;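 note: 0% = Melanotan II alone and 100% = Melanotan II plus saturating MCL0020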
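Material – human MC4R-expressing U2OS cells · Repeats – no replicates · Detection – TR-FRET with Eu-cAMP and labeled anti-cAMP, 671 nm · Times – compound 30 min, challenge 1 h, detection 1 h · Compound – single nominal compound dose of 6.5 µM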
Beta2AR agonist: human beta-2 adrenergic receptor agonism by FAP; AID 504454; P07550; response, % (test concentration not listed); Am2.2-beta2AR cells, FAP receptor internalization, flow cytometry; 340,000 tested, 0.43% active;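 active = response above a set limit, near 3 SD of response in nonfluorescent compounds, cut at about 42% in these data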
TAAR1 ag: human TAAR1 agonism | AID 624467 | Q96RJ0 | activation, % at 3 µM | 360,000 tested, 0.99% active | CHO RD-HGA16 TAAR1, Fluo-8 calcium fluorescence; vehicle wells 0%, saturating PEA agonist 100%;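 active = activation above the mean activation of all test compounds in the run plus 3 SD, cut at about 38% in these data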
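Benchmarks: low control DMSO, high control PEA (EC100); System: CHO RD-HGA16 cells carrying human TAAR1 plus Gα16; Detection: Fluo-8 fluorescence, 5 s baseline then 140 s kinetic read; Schedule: 17-24 h plating, Fluo-8 75 min 37 °C, 30 min RT; Read-out basis: % activation from peak over basal fluorescence ratio, DMSO-to-PEA scaled.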
m5-HT2A agonist: activates the mouse 5-HT2A serotonin receptor; P35363; CHO-K1 mHTR2A beta-arrestin complementation, luminescence; percent of 30 µM serotonin response; activation, % at 7.6 µM; 360,000 tested, 0.66% active; AID 624169;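 active = activation above a run cutoff, the mean activation of all tested compounds plus 3 SD, cut at about 14% in these data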;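 note: 0% = plate median of compound wells and 100% = 30 µM serotonin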
TAAR1 nonsel count: nonselective antagonist in TAAR1 antagonist counter-screen | shares compounds with TAAR1 antag | counterscreen cell line, calcium fluorescence, antagonist mode | inhibition, % at 3 µM | 2,400 tested, 77% active; in the data active = inhibition above about 22%;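 note: CHO-Ga16 host cells stimulated with ATP at an EC80 level; 0% = agonist EC80 plus vehicle and 100% = vehicle without agonist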
TAAR1 antag conf: confirmation of human TAAR1 antagonists. shares compounds with TAAR1 antag. TAAR1-expressing cells, fluorescence antagonist read-out. inhibition, % at 3 µM. 2,400 tested, 40% active; in the data active = inhibition above about 49%;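 note: CHO-Ga16 host cells challenged with agonist PEA near its EC80; 0% = agonist at EC80 plus vehicle and 100% = vehicle with no agonist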
Ga16 ag counter: nonselective Ga16 agonist in TAAR1 antagonist counter-screen. activation, % at 3 µM. 2,400 tested, 18% active. shares compounds with TAAR1 antag. AID 651953. Ga16-expressing cells, calcium fluorescence, agonist counterscreen; in the data active = activation above about 12%;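 note: 0% = vehicle wells and 100% = saturating stimulus response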
TAAR1 ag count: counter-screen for human TAAR1 antagonists: TAAR1 agonists. AID 651955. 2,400 tested, 2% active. shares compounds with TAAR1 antag. hTAAR1 cell line, fluorescence activation, agonist mode. activation, % at 3 µM; in the data active = activation above about 37%;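 note: CHO cells stably expressing TAAR1 with calcium dye readout; 0% = DMSO vehicle and 100% = full agonist response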
* hit, by the source's call; . = not tested or not shown. An excerpt weighted towards active compounds, which were near 4.3% of everything screened.

SMILES | MC4R ag barr | TAAR1 antag | MC4R antagonist | Beta2AR agonist | TAAR1 ag | m5-HT2A agonist | TAAR1 nonsel count | TAAR1 antag conf | Ga16 ag counter | TAAR1 ag count
Cc1c(CCOC(=O)CC23CC4CC(CC(C4)C2)C3)sc[n+]1CC(=O)c1ccccc1 | 2 | -13 | -11 | 21 | 1 | -6 | . | . | . | .
C=CCc1cc(Cl)ccc1OCCCNCCO | -1 | 8 | 6 | 20 | 7 | -3 | . | . | . | .
O=C(Nc1cccc(-c2nnc(-c3ccccc3)o2)c1)c1ccco1 | -2 | 50* | 7 | -1 | 12 | 3 | 29* | 44 | 7 | 13
CSc1cccc(NC(=O)N2CCc3ccc(NC(=O)c4ccccn4)cc3C2)c1 | 0 | 62* | 1 | 18 | 5 | -6 | 40* | 45 | 9 | 5
CCCc1ccc(-c2cc(NC(=O)Cc3c(C)[nH]c4ccccc34)ccc2Nc2cccnc2)cc1 | . | -22 | . | . | 1 | . | . | . | . | .
COc1cc(C(=O)OCc2csc(CC(=O)Nc3cc(C)ccc3C)n2)ccc1OC(F)F | 4 | 66* | 7 | 7 | 9 | 10 | 42* | 53* | 8 | 5
CCNC(=O)CSc1nnc(-c2cccc(S(=O)(=O)N3CCOCC3)c2)o1 | 0 | -1 | 3 | -6 | 1 | -2 | . | . | . | .
O=C(N=Nc1c(O)[nH]c2ccccc12)c1cc(-c2ccc(F)cc2)n[nH]1 | -2 | 65* | 14 | 2 | 4 | -1 | 14 | 15 | 2 | 0
CCOC(=O)C1CCCN(c2cc(C)nc3cc(-c4ccc(Cl)cc4)nn23)C1 (configuration not stated) | -2 | -8 | 10 | 2 | 3 | -3 | . | . | . | .
Cc1cccc(N2C(=O)/C(=C/c3cccnc3)SC2=S)c1 | 1 | -13 | 9 | -2 | 15 | 5 | . | . | . | .
CCc1ccccc1S(=O)(=O)Cc1ccc(C(=O)N2CCN(c3ccccc3OC)CC2)o1 | 0 | 72* | -1 | -6 | 17 | -4 | 29* | 50* | 18* | 38*
O=[N+]([O-])c1ccc2c(c1)N([O-])C1(CCCCC1)[N+]2=O | . | -15 | . | 5 | 0 | . | . | . | . | .
CSc1ccc(/C=C(/NC(=O)c2ccccc2)C(=O)NCCN2CCOCC2)cc1 | -4 | 11 | -2 | -4 | 0 | 1 | . | . | . | .
CC1CCCCC1NC(=O)COC(=O)c1ccc2ncsc2c1 (configuration not stated) | 0 | 6 | 9 | -11 | 11 | 9 | . | . | . | .
CCN(CC)C(=O)[C@H]1CC(CC(=O)NCCN2CCOCC2)C(=O)N2CCc3c([nH]c4ccccc34)[C@]12C (some centres not stated) | -1 | 7 | 6 | 5 | 1 | 0 | . | . | . | .
Cc1nn(CCc2nn[nH]n2)c2nc(-c3ccc(C4CCCCC4)cc3)cc(C(F)(F)F)c12 | 0 | 80* | 3 | 23 | 8 | 9 | 89* | 68* | 6 | 3
O=C(COC(=O)c1cccc(S(=O)(=O)NCc2ccccc2)c1)c1ccc2c(c1)OCCO2 | 0 | 63* | 19 | 1 | 30 | 3 | 35* | 49* | 9 | 7
C=CCC[C@H](Cc1ccc(F)cc1)C(=O)OC[C@H](Cc1c[nH]c2ccccc12)NC(=O)[C@H](CC=C)CC(=O)NCCO | -1 | 73* | 9 | 6 | 25 | 8 | 26* | 44 | 6 | 7
CC(C)CN(C(=O)COC(=O)CCC(=O)c1ccc(F)cc1)c1c(N)n(Cc2ccccc2)c(=O)[nH]c1=O | 0 | -32 | -1 | 1 | -1 | 8 | . | . | . | .
Cc1ccccc1N1CCN(C2CCCN(C(=O)c3cn4cccc(C)c4n3)C2)CC1 (configuration not stated) | -2 | 57* | -2 | 11 | 14 | -4 | 30* | 41 | 9 | 8

Compound activity (PubChem BioAssay)
